What was measured:
Canis familiaris [1] = organism: Canis familiaris; experiment: Repolarization to reach -60mV, in canine Purkinje Fibers at a concentration of 1.0 uM at 300 ms (simulating tachycardia); assay type: functional, Canis lupus familiaris, Purkinje fiber
Summary of the method: (§1)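 Isolated canine Purkinje fiber bundles were driven by square-wave pulses 2.0 ms long at 2× threshold and equilibrated ≥1 h to steady state. Each concentration was superfused 45–60 min before recording, and action potentials were sampled at 4–6 sites per fiber in control and after drug, giving Vmax and APD to −60 mV.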

Canis familiaris [2] = experiment: Ventricular conduction time by the compound in open chest anesthetized dog, after iv administration at a dose of 5.0 mg/kg.; assay type: functional, Canis lupus familiaris, Heart; design: unit not given here
Summary of the method: (§2)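 Mongrel dogs were anesthetized with sodium pentobarbital (30 mg/kg iv, then 5 mg/kg per h), the chest opened, and the heart paced at BCL 300 ms. Compound was given iv or intraduodenally. Ventricular conduction time was taken as the interval between electrograms at the proximal and distal sites of the recording electrode array. 2-5 dogs per dose.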

Canis familiaris [3] = organism: Canis familiaris; experiment: repolarization to reach -60mV, in canine Purkinje Fibers at a concentration of 1.0 uM at 1000 ms (simulating normal heart rate); assay type: functional, Canis lupus familiaris, Purkinje fiber
Summary of the method: (§3)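 Purkinje fiber bundles were stimulated with square-wave current pulses of 2.0 ms at twice threshold and equilibrated for at least 1 h, or until action potential parameters were steady. Each concentration was superfused for 45-60 min to reach steady state. Action potentials were recorded at four to six sites per fiber, under control and after drug.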

Canis familiaris [4] = organism: Canis familiaris; experiment: Maximum rate of rise of the upstroke of transmembrane potential, in canine Purkinje Fibers at a concentration of 0.3 uM at 300 ms (simulating tachycardia); assay type: functional; design: unit not given here; details: Canis lupus familiaris, Purkinje fiber; summary of the method: as §1
Canis familiaris [5] = experiment: Atrial conduction time by the compound in open chest anesthetized dog, after id administration at a dose of 10 mg/kg.; assay type: functional, Canis lupus familiaris, Cardiac atrium; details: route intraduodenal
Summary of the method: (§4)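 Mongrel dogs anesthetized with sodium pentobarbital (30 mg/kg iv, then 5 mg/kg per h), chest opened, paced at BCL 300 ms. Atrial conduction time was taken as the interval between electrograms recorded at the proximal and distal sites of the atrial recording electrode array, before and after iv or intraduodenal dosing. Values are changes from control.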

Canis familiaris [6] = experiment: Atrial effective refractory period by the compound in open chest anesthetized dog, after id administration at a dose of 10 mg/kg.; assay type: functional, Canis lupus familiaris, Cardiac atrium; details: route intraduodenal
Summary of the method: (§5)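 Open-chest mongrel dogs under sodium pentobarbital anesthesia (30 mg/kg iv plus 5 mg/kg per h), paced at basic cycle length 300 ms. Atrial effective refractory period was determined by electrical stimulation before and after iv or intraduodenal compound and reported as change from control.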

Canis familiaris [7] = organism: Canis familiaris; experiment: Maximum rate of rise of the upstroke of transmembrane potential, in canine Purkinje Fibers at a concentration of 1.0 uM at 300 ms (simulating tachycardia); assay type: functional; design: unit not given here; details: Canis lupus familiaris, Purkinje fiber; summary of the method: as §1
Canis familiaris [8] = organism: Canis familiaris; experiment: Repolarization to reach -60mV, in canine Purkinje Fibers at a concentration of 3.0 uM at 300 ms (simulating tachycardia); assay type: functional, Canis lupus familiaris, Purkinje fiber; summary of the method: as §1
Canis familiaris [9] = organism: Canis familiaris; experiment: Repolarization to reach -60mV, in canine Purkinje Fibers at a concentration of 0.3 uM at 300 ms (simulating tachycardia); assay type: functional, Canis lupus familiaris, Purkinje fiber; summary of the method: as §1
Canis familiaris [10] = experiment: Mean arterial pressure by the compound in open chest anesthetized dog, after id administration at a dose of 10 mg/kg.; assay type: functional, Canis lupus familiaris, Artery; details: route intraduodenal
Summary of the method: (§6)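 Hemodynamics (heart rate, mean arterial pressure) recorded in pentobarbital-anesthetized (30 mg/kg iv, 5 mg/kg per h maintenance) open-chest mongrel dogs during the refractoriness study at BCL 300 ms. Readings were taken before and after iv or intraduodenal compound and expressed as change from control.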

Canis familiaris [11] = organism: Canis familiaris; experiment: Maximum rate of rise of the upstroke of transmembrane potential, in canine Purkinje Fibers at a concentration of 3.0 uM at 300 ms (simulating tachycardia); assay type: functional; design: unit not given here; details: Canis lupus familiaris, Purkinje fiber; summary of the method: as §1
Canis familiaris [12] = experiment: Ventricular conduction time by the compound in open chest anesthetized dog, after id administration at a dose of 10 mg/kg.; assay type: functional, Canis lupus familiaris, Heart; details: route intraduodenal; summary of the method: as §2
Canis familiaris [13] = experiment: Atrial effective refractory period by the compound in open chest anesthetized dog, after iv administration at a dose of 5.0 mg/kg.; assay type: functional, Canis lupus familiaris, Cardiac atrium; design: unit not given here; summary of the method: as §5
Canis familiaris [14] = experiment: Atrial conduction time by the compound in open chest anesthetized dog, after iv administration at a dose of 5.0 mg/kg.; assay type: functional, Canis lupus familiaris, Cardiac atrium; design: unit not given here; summary of the method: as §4
Canis familiaris [15] = organism: Canis familiaris; experiment: Maximum rate of rise of the upstroke of transmembrane potential, in canine Purkinje Fibers at a concentration of 3.0 uM at 1000 ms (simulating normal heart rate); assay type: functional; design: unit not given here; details: Canis lupus familiaris, Purkinje fiber; summary of the method: as §1
Canis familiaris [16] = organism: Canis familiaris; experiment: Maximum rate of rise of the upstroke of transmembrane potential, in canine Purkinje Fibers at a concentration of 1.0 uM at 1000 ms (simulating normal heart rate); assay type: functional; design: unit not given here; details: Canis lupus familiaris, Purkinje fiber; summary of the method: as §1
Canis familiaris [17] = experiment: Ventricular effective refractory period by the compound in open chest anesthetized dog, after id administration at a dose of 10 mg/kg.; assay type: functional, Canis lupus familiaris, Heart; details: route intraduodenal
Canis familiaris [18] = experiment: Heart beat by the compound in open chest anesthetized dog, after iv administration at a dose of 5.0 mg/kg.; assay type: functional, Canis lupus familiaris; design: unit not given here; summary of the method: as §6
Canis familiaris [19] = experiment: Mean arterial pressure by the compound in open chest anesthetized dog, after iv administration at a dose of 5.0 mg/kg.; assay type: functional, Canis lupus familiaris, Artery; design: unit not given here; summary of the method: as §6
Canis familiaris [20] = experiment: Heart beat by the compound in open chest anesthetized dog, after id administration at a dose of 10 mg/kg.; assay type: functional, Canis lupus familiaris; details: route intraduodenal; summary of the method: as §6
Canis familiaris [21] = experiment: Ventricular effective refractory period by the compound in open chest anesthetized dog, after iv administration at a dose of 5.0 mg/kg.; assay type: functional, Canis lupus familiaris, Heart; design: unit not given here
Canis familiaris [22] = organism: Canis familiaris; experiment: repolarization to reach -60mV, in canine Purkinje Fibers at a concentration of 0.3 uM at 1000 ms (simulating normal heart rate); assay type: functional, Canis lupus familiaris, Purkinje fiber; summary of the method: as §3
Canis familiaris [23] = organism: Canis familiaris; experiment: repolarization to reach -60mV, in canine Purkinje Fibers at a concentration of 3.0 uM at 1000 ms (simulating normal heart rate); assay type: functional, Canis lupus familiaris, Purkinje fiber; summary of the method: as §3
Canis familiaris [24] = organism: Canis familiaris; experiment: Maximum rate of rise of the upstroke of transmembrane potential, in canine Purkinje Fibers at a concentration of 0.3 uM at 1000 ms (simulating normal heart rate); assay type: functional; design: unit not given here; details: Canis lupus familiaris, Purkinje fiber; summary of the method: as §1

Which APD (Canis familiaris [1]) does the source give for `CN(Cc1ccc2ccccc2n1)CC(O)COc1ccc(NS(C)(=O)=O)cc1` (centres undefined) here?
Its APD is 19%.

What about the VCT (Canis familiaris [2]) of the same compound?
The VCT was -2.

And the APD (Canis familiaris [3])?
The APD was 43%.

And the Vmax (Canis familiaris [4])?
Its Vmax is 5.

What about the ACT (Canis familiaris [5]) of the same compound?
Its ACT is -4.

What about the AERP (Canis familiaris [6]) of the same compound?
The AERP was 31.

And the Vmax (Canis familiaris [7])?
Its Vmax is 15.

What about the APD (Canis familiaris [8]) of the same compound?
Its APD is 27%.

And the APD (Canis familiaris [9])?
The APD was 8%.

And the MBP (Canis familiaris [10])?
Its MBP is -5.

What about the Vmax (Canis familiaris [11]) of the same compound?
The Vmax was -9.

What about the VCT (Canis familiaris [12]) of the same compound?
The VCT was 1.

And the AERP (Canis familiaris [13])?
The AERP was 45.

What about the ACT (Canis familiaris [14]) of the same compound?
The ACT was -9.

And the Vmax (Canis familiaris [15])?
Its Vmax is -7.

And the Vmax (Canis familiaris [16])?
The Vmax was 6.

And the VERP (Canis familiaris [17])?
Its VERP is 20.

What about the HR (Canis familiaris [18]) of the same compound?
Its HR is -18.

What about the MBP (Canis familiaris [19]) of the same compound?
The MBP was -9.

What about the HR (Canis familiaris [20]) of the same compound?
The HR was -15.

And the VERP (Canis familiaris [21])?
The VERP was 21.

What about the APD (Canis familiaris [22]) of the same compound?
The APD was 19%.

And the APD (Canis familiaris [23])?
Its APD is 62%.

What about the Vmax (Canis familiaris [24]) of the same compound?
The Vmax was -2.

Source: ChEMBL document CHEMBL1125789, “Synthesis and selective class III antiarrhythmic activity of novel N-heteroaralkyl-substituted 1-(aryloxy)-2-propanolamine and related propylamine derivatives” (J Med Chem, 1991)
